# This sample holds only a part of the variants without activity.
# B1: tRNA (parent)
# chain: GUUCCGUUGGCGUAAUGGUAACGCGUCUCCCUCCUAAGGAGAAGACUGCGGGUUCGAGUCCCGUACGGAACG
# Variants of: B1
# Experiment: yeast fitness relative to wild type (ratio to wild type); higher = fitter; tRNA-Arg(CCU), competitive growth, 37 C, YPD
# Procedure, shortened: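 Changes in genotype frequencies gave Darwinian fitness relative to wild type. Frequencies were read by 100-nucleotide paired-end sequencing of gene amplicons before and after pooled Saccharomyces cerevisiae strains, carrying tRNA-Arg(CCU) gene variants at the native locus, were competed in YPD at 37°C for 24 hours in six replicates. A genotype was kept only with ≥ 100 starting reads, and estimates < 0.5 were set to 0.5.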
row,Variant,yeast fitness
1,GAUCCGUUGGCGUAAUGGUAACGCGUCUCCCUCCUAAGGAGAAGACUGCGGGUUCGUGUCCCGUACGCAACG [U2A A57U G68C],≤ 0.5
2,GAUCCGUUGGCGUAAUGGUUACGCGUCUCCCUCCUAAGGCGAAGACUGCGGGUUCGAGUCCCGUACGGAACG [U2A A20U A40C],0.552
3,GAUCCGUUGGCGUAAUGGUAACGCGUCUCCCUCCUACGGAGAAGACUGCGGGUUCGAGUCCCGUACGGAACG [U2A A37C],0.833
4,GAUCCGUUGGCGUAAUGGUAACGCGUCUCCCUCCUAUGGAGAAGACUGCGGGUUCGAGUCCCGUACGGAACG [U2A A37U],0.689
5,GAUCCGUUGGCGUAAUGGUAACGCGUCUCCCUCCUAAGGUGAAGACUCCGGGUUCGAGUCCCGUACGGAACG [U2A A40U G48C],≤ 0.5
6,GAUUCGUGGGCGUAAUGGUAACGCGUCUCCAUCCUAAGGAGAACACUGCGGGUUCGAGUCCCGUGCGGAACG [U2A C4U U8G C31A G44C A65G],≤ 0.5
7,GAUCCGUUGGCGUAAUGGUCACGCGUCUCCCUCCUAAGGAGAAGACUGCGGAUUCGAGUCCCGUACGGAACG [U2A A20C G52A],0.542
8,GAUUCGUUGGCGUAAUGGUAACGCGUCACUCUCCUAAGGAGAAGACUGCGGGUUCGAGUCCCGUACGGAACG [U2A C4U U28A C30U],0.56
9,GAUCCGUUGGCGUGAUGGUAACGCGUCUCCCUCCUAAGGAGAAGACUGCGGGUUCGAGUCCCGUACGGAACG [U2A A14G],0.891
10,GAUCCGUUGGCGUAAUGGUAACGCGUCUCCCUCCUAAGGAGAAGACUGCGGGUUCGAGUCCCGUACGGAGCG [U2A A70G],0.979
11,GAUCCGUUGGCGUAAUGGUAACGCGUCUCCCUCCUAAGGAGAAGACUGCGGGUUCGAGUCCCGUACGGAUCG [U2A A70U],1.06
12,GAUCCGUUGGCGUAAUGGUAUCGCGUCUUCCUCCUAAGGUGAAGACUGCGGGAUCGAGUACCGUGCGGAACG [U2A A21U C29U A40U U53A C60A A65G],≤ 0.5
13,GAUCCGUUGGCGUAAUGGUACCGGGUCUCCCACCUAAGGAGCAGACUGCGGGUUCGAGUCCCGUUCGGAACG [U2A A21C C24G U32A A42C A65U],≤ 0.5
14,GAUCAGUUGGCGUAAUGGUAACGCGUCUCCCUCCUAAGGAGAAGACUGCGGGUUCGAGUCCCGUAUGGAACG [U2A C5A C66U],≤ 0.5
15,GAUCCGUUGGCGUAAUGGUAACGCGUCUCCCUCCUGAGGAGAAGACUGCGGGUUCGAGUCCCGUACGGAACG [U2A A36G],0.985
16,GAUCCGUUGGCGUAAUGGUAACGCGUCUCCCUCCUAAGGAGUAGACUGCGGGUUCGAGUCCCGUACCGAACG [U2A A42U G67C],≤ 0.5
17,GAUCCGUUGGCGUCAUGGUGACGCGUCUCCCUCCUGAGGAGAAGACUGCGGGUCUGAGUCCCGUACGCAACG [U2A A14C A20G A36G U54C C55U G68C],0.544
18,GAUCAGUUGGCGUAAUGGUACCGCGUCUCCCUCCUAAGGAGAAGACUGCGGGUUCGAGUCCCGUACGGAACG [U2A C5A A21C],≤ 0.5
19,GAUCCGUUGGCGUAGUGGUAACGUGUCUCCCUCCUAAGGAGAAGACUGCGGGUCCGAGUCCCGUACGGAACG [U2A A15G C24U U54C],0.726

row,Variant,yeast fitness
1,GAUCCGUUGGCGUAAUGGUAACGCGUCUCCCUCCUAAGGAGAAGACUGCGGGUUCGAGUCCCGUACGGAACG [U2A],0.988
2,GAUUCGUUGGCGUAAUGGUAACGCGUCUCCCUCCUAAGGAGAAGACUGCGGGUUCGAGUCCCGUACGGAACG [U2A C4U],0.965
3,GAUACGUUGGCGCAAUGGUAACGCGUCUCCAUCCUAAGGAGAAGACUGGGGGUUCGGGUCCCGUACGGAACG [U2A C4A U13C C31A C49G A57G],≤ 0.5
4,GAUCCGUUGGCGUAAUGGUAUCGCGUUCCCCUCCUAAGGAGAAGACUGCGGGUUCGAGUCCGGUACGGAACG [U2A A21U C27U U28C C62G],≤ 0.5
5,GAUCCGUUGGCGUAAUGGUAACGCGUCUCCCUCCUAAGGGGAAGACUGCGGGUUCGAGUCCCGUACGGUACG [U2A A40G A69U],0.553
6,GAUCCGUUGGCGUACUGGUAACGCGUCUCCCUCCUAAGGAGAAGACUGCGGGUUCGACUCCCGUACGGUACG [U2A A15C G58C A69U],≤ 0.5
7,GAUCCGUUGGCGUAAUGGUAACGCGUCUCCCUCCUAAGGGGAUGCCUGCGGGUUCGGGUCCCGUCCGGAACG [U2A A40G A43U A45C A57G A65C],≤ 0.5
8,GAUACGUUGGCGUAAUGGUAACGCGCCUCCUUCCUAAAGAGAAGACUGCGGGUUCGAGUCCCGUACGGAACG [U2A C4A U26C C31U G38A],≤ 0.5
9,GAUCAGUUGGCGUAAUGGUAAGGUGUCUCCCUCCUAAGGAGAAGACUGCCGGUUCGAGUCCCGUACGGAACG [U2A C5A C22G C24U G50C],≤ 0.5
10,GAUCCGUUGGCGUAUUGGUAACGCGUCUCCCUCCUAACAAGACGACUGCGGGUUCGAGUGCCGUCCGGAACG [U2A A15U G38C G39A A43C C60G A65C],≤ 0.5
11,GAUCCGUUGGCGUCAUGGUAACGCGUCUCUCUCGUAAGGAGAAGACUGCGGGUUCGACUCCCGUACGGAACG [U2A A14C C30U C34G G58C],≤ 0.5
12,GAUCCGUUGGCGUAAUGGUGACGCGUCUCCCUCCUAAGGAGAAGACUGCGGGUUCGACUCCCGUACGGAACG [U2A A20G G58C],0.973
13,GAUCCGUUGGCGUAAUGGUCACGCGUCUCCCUACUAAGGAGAAGACUGCGGGUUUGAGUCCCGUACGGAACG [U2A A20C C33A C55U],≤ 0.5
14,GAUCCGUUGGCGUAAUGGUAGCGCGUCUCCCUCCUGAGGAGAACACUGCGGGUUCGAGGCCCGUACGGAACG [U2A A21G A36G G44C U59G],≤ 0.5
15,GAUGCGUUGGCGUAAUGGUAACGCGUCUCCCUCCUAAGGAGAAGACUGCGGGUUAGAGUCGCGUACGGAACG [U2A C4G C55A C61G],≤ 0.5
16,GAUCCGUUGGCGUAAUGGUCACGCGUCUCCCUCCUAGGGAGAAGACUGCGGAAUCGAGUCCCGUACGGAACG [U2A A20C A37G G52A U53A],≤ 0.5
17,GAUCCGUUGGCGUUAUGGUAACGCGUCUCCCUCCUAAGGACAAGACUGCGGGUUCGAGUCCCGUACGGAACG [U2A A14U G41C],≤ 0.5
18,GAUCCGUUGGCGUUAUGGUCACGCGUCUCCCUCCAAACGAGAAGACUGCGGGUUCGAGUCCCGUACGGUACG [U2A A14U A20C U35A G38C A69U],≤ 0.5
19,GAUCCGUUGGCGUAAUGGUAGCGCGUCUCCCUCCUAAGCAGAAGACUGCGGGUUCGAGUCCCGUACGGCACG [U2A A21G G39C A69C],≤ 0.5
